# Several values for one entry are separate records, joined by “and”; a condition that tells them apart may be missing. Identical values can stand only once. Like-named read-outs stand apart in the source and are kept apart here.
# Experiments:
# [1] = test system: hypokalemic PP and hyperkalemic PP; details: doses from approximately 100 to 200 mg/day, versus placebo; cited from earlier work
# Safety/tolerability = type: in vivo, human
# Procedure, shortened: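 Open-label oral dose escalation. Cohorts A–E received 10 doses (1 single, then 9 twice daily). Cohort F (n = 6) took titrated twice-daily doses of 100–800 mg/day on days 1–14, up to 28 doses, and was assessed for safety only. Vital signs were taken at screening, baseline and each study day, with a 12-lead ECG at screening. AEs were recorded when reported.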
# [2] = test system: cytochrome P450 (CYP) 2C9; details: cited from earlier work
# Multiple‐dose = type: in vivo, human; details: for AUCτ, mean ± SD: after last of 9 multiple doses; for Cmax / Tmax: human, plasma, oral
# Procedure, shortened: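 After the single dose, the same subjects took the assigned dose twice daily, 9 doses, with only a morning dose on the final day. Morning doses were fasted; evening doses were taken without regard to meals. Plasma was sampled predose on days 3–7 (A–D) or 4–8 (E), then 0.5–12 h postdose. AUCτ by trapezoidal method; fluctuation 100*(Cmax−Cmin)/Cavg; accumulation as AUCτ/AUC0-t.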
# [3] = type: in vivo, human; details: for AUC0‐t, mean ± SD: fasted, plasma to 48 h
# Procedure, shortened: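 Healthy adults, cohorts A–E (n = 6 each), single oral tablet dose (25–400 mg) with 8 oz water after ≥10 h fast plus 4 h more. Potassium-EDTA plasma sampled predose and 0.5–48 h, stored −70°C ≤62 days, solid-supported liquid-liquid extraction. AUC0-t by trapezoidal method; AUC0-∞ = AUC0-t + Clast/λ. BQL values taken as zero. Power-model dose proportionality with 95% CI.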
# [4] = Cohort A (n = 6): 1 × 25 mg then 9 × 25 mg BID
# [5] = Cohort B (n = 6): 1 × 50 mg then 9 × 50 mg BID
# [6] = Cohort C (n = 6): 1 × 100 mg then 9 × 100 mg BID
# [7] = Cohort D (n = 6): 1 × 200 mg then 9 × 200 mg BID
# [8] = Cohort E (n = 6): 1 × 400 mg then 9 × 400 mg BID
# [9] = Cohort F (n = 6): dose titration 50 to 400 mg BID, up to 28 doses
# [10] = Cohort A 25 mg single oral dose (n = 6)
# [11] = Cohort B 50 mg single oral dose (n = 6)
# [12] = Cohort C 100 mg single oral dose (n = 6)
# [13] = Cohort D 200 mg single oral dose (n = 6)
# [14] = Cohort E 400 mg single oral dose (n = 6)
smiles,measurement,setting,value
NS(=O)(=O)c1cc(Cl)c(Cl)c(S(N)(=O)=O)c1 [dichlorphenamide],Frequency and severity of attacks in primary periodic paralysis,[1],significant reduction
same,Tolerability for extended use,"Safety/tolerability; 800 mg total daily dose, short‐term study",intolerable for extended use
same,"Blood potassium decreased, TEAE of any severity, subjects",Safety/tolerability; [4],0
same,"Dizziness, TEAE of any severity, subjects",Safety/tolerability; [4],0
same,"Dysgeusia, TEAE of any severity, subjects",Safety/tolerability; [4],0
same,"Dyspnea, TEAE of any severity, subjects",Safety/tolerability; [4],0
same,"Oral paresthesia, TEAE of any severity, subjects",Safety/tolerability; [4],0
same,"Paresthesia, TEAE of any severity, subjects",Safety/tolerability; [4],0
same,Subjects discontinuing due to TEAE,Safety/tolerability; [4],0 n (%)
same,Subjects reporting at least 1 TEAE,Safety/tolerability; [4],1 (16.7) n (%)
same,Subjects reporting at least 1 serious TEAE,Safety/tolerability; [4],0 n (%)
same,Total TEAEs reported,Safety/tolerability; [4],1
same,Treatment‐related AEs reported,Safety/tolerability; [4],0
same,"Blood potassium decreased, TEAE of any severity, subjects",Safety/tolerability; [5],0
same,"Dizziness, TEAE of any severity, subjects",Safety/tolerability; [5],0
same,"Dysgeusia, TEAE of any severity, subjects",Safety/tolerability; [5],0
same,"Dyspnea, TEAE of any severity, subjects",Safety/tolerability; [5],0
same,"Oral paresthesia, TEAE of any severity, subjects",Safety/tolerability; [5],0
same,"Paresthesia, TEAE of any severity, subjects",Safety/tolerability; [5],0
same,Subjects discontinuing due to TEAE,Safety/tolerability; [5],0 n (%)
same,Subjects reporting at least 1 TEAE,Safety/tolerability; [5],1 (16.7) n (%)
same,Subjects reporting at least 1 serious TEAE,Safety/tolerability; [5],0 n (%)
same,Total TEAEs reported,Safety/tolerability; [5],3
same,Treatment‐related AEs reported,Safety/tolerability; [5],2
same,"Blood potassium decreased, TEAE of any severity, subjects",Safety/tolerability; [6],1 (16.7)
same,"Dizziness, TEAE of any severity, subjects",Safety/tolerability; [6],0
same,"Dysgeusia, TEAE of any severity, subjects",Safety/tolerability; [6],0
same,"Dyspnea, TEAE of any severity, subjects",Safety/tolerability; [6],0
same,"Oral paresthesia, TEAE of any severity, subjects",Safety/tolerability; [6],0
same,"Paresthesia, TEAE of any severity, subjects",Safety/tolerability; [6],2 (33.3)
same,Subjects discontinuing due to TEAE,Safety/tolerability; [6],0 n (%)
same,Subjects reporting at least 1 TEAE,Safety/tolerability; [6],4 (66.7) n (%)
same,Subjects reporting at least 1 serious TEAE,Safety/tolerability; [6],0 n (%)
same,Total TEAEs reported,Safety/tolerability; [6],16
same,Treatment‐related AEs reported,Safety/tolerability; [6],14
same,"Blood potassium decreased, TEAE of any severity, subjects",Safety/tolerability; [7],0
same,"Dizziness, TEAE of any severity, subjects",Safety/tolerability; [7],4 (66.7)
same,"Dysgeusia, TEAE of any severity, subjects",Safety/tolerability; [7],3 (50.0)
same,"Dyspnea, TEAE of any severity, subjects",Safety/tolerability; [7],3 (50.0)
same,"Oral paresthesia, TEAE of any severity, subjects",Safety/tolerability; [7],1 (16.7)
same,"Paresthesia, TEAE of any severity, subjects",Safety/tolerability; [7],2 (33.3)
same,Subjects discontinuing due to TEAE,Safety/tolerability; [7],1 n (%) and 1 (16.7) n (%)
same,Subjects reporting at least 1 TEAE,Safety/tolerability; [7],6 (100) n (%)
same,Subjects reporting at least 1 serious TEAE,Safety/tolerability; [7],0 n (%)
same,Total TEAEs reported,Safety/tolerability; [7],36
same,Treatment‐related AEs reported,Safety/tolerability; [7],33
same,"Blood potassium decreased, TEAE of any severity, subjects",Safety/tolerability; [8],1 (16.7)
same,"Dizziness, TEAE of any severity, subjects",Safety/tolerability; [8],3 (50.0)
same,"Dysgeusia, TEAE of any severity, subjects",Safety/tolerability; [8],1 (16.7)
same,"Dyspnea, TEAE of any severity, subjects",Safety/tolerability; [8],1 (16.7)
same,"Oral paresthesia, TEAE of any severity, subjects",Safety/tolerability; [8],1 (16.7)
same,"Paresthesia, TEAE of any severity, subjects",Safety/tolerability; [8],4 (66.7)
same,Subjects discontinuing due to TEAE,Safety/tolerability; [8],3 n (%) and 3 (50.0) n (%)
same,Subjects reporting at least 1 TEAE,Safety/tolerability; [8],6 (100) n (%)
same,Subjects reporting at least 1 moderate TEAE,Safety/tolerability; [8],1 (16.7) n (%)
same,Subjects reporting at least 1 serious TEAE,Safety/tolerability; [8],0 n (%)
same,Total TEAEs reported,Safety/tolerability; [8],42
same,Treatment‐related AEs reported,Safety/tolerability; [8],39
same,"Dizziness, TEAE of any severity, subjects",Safety/tolerability; [9],0
same,"Dysgeusia, TEAE of any severity, subjects",Safety/tolerability; [9],0
same,"Dyspnea, TEAE of any severity, subjects",Safety/tolerability; [9],1 (16.7)
same,"Oral paresthesia, TEAE of any severity, subjects",Safety/tolerability; [9],0
same,"Paresthesia, TEAE of any severity, subjects",Safety/tolerability; [9],2 (33.3)
same,Subjects discontinuing due to TEAE,Safety/tolerability; [9],6 n (%) and 6 (100) n (%)
same,Subjects reporting at least 1 TEAE,Safety/tolerability; [9],6 (100) n (%)
same,Subjects reporting at least 1 moderate TEAE,Safety/tolerability; [9],2 (33.3) n (%)
same,Subjects reporting at least 1 serious TEAE,Safety/tolerability; [9],1 (16.7) n (%)
same,Total TEAEs reported,Safety/tolerability; [9],50
same,Treatment‐related AEs reported,Safety/tolerability; [9],40
same,TEAEs reported as moderate,Safety/tolerability; all cohorts,7
same,"Dizziness, number of subjects",Safety/tolerability; all cohorts (N = 36),7 subjects
same,"Paresthesia (including oral), number of subjects",Safety/tolerability; all cohorts (N = 36),12 subjects
same,Subjects reporting at least 1 TEAE in gastrointestinal system organ class,Safety/tolerability; all cohorts (N = 36),28%
same,Subjects reporting at least 1 TEAE in nervous system organ class,Safety/tolerability; all cohorts (N = 36),50%
same,Subjects withdrawn/discontinued due to AEs,"Safety/tolerability; all cohorts, 36 enrolled",10 subjects
same,Changes in vital signs or ECG findings,Safety/tolerability; any subject,No clinically relevant changes
same,"Serum potassium, clinically significant reduction in 1 subject","Safety/tolerability; cohort C, poststudy",2.8 mmol/L
same,"Serious TEAE of rash requiring brief hospitalization, subjects",Safety/tolerability; cohort F,1 subject
same,Subjects with below‐normal serum potassium,Safety/tolerability; cohort F,5 of 6
same,Discontinuations to which hypokalemia contributed,Safety/tolerability; cohort F (all 800 mg/day),5 of 6
same,"Serum potassium, lowest recorded value","Safety/tolerability; cohort F, multiple study time points",2.8 mmol/L
same,Subjects with clinically significant reductions in serum potassium,"Safety/tolerability; cohorts A through E, poststudy",2 subjects
same,Subjects with at least one mild‐to‐moderate AE,"Safety/tolerability; cohorts D, E, and F",100%
same,Effect on CYP2C9‐mediated 7‐methoxy‐4‐(trifluoromethyl)coumarin (MFC) metabolism,[2],relatively weak activator
same,"Cavg, mean ± SD",Multiple‐dose; Cohort A 25 mg BID (n = 5),837 ± 274 ng/mL
same,"AUCτ, mean ± SD",Multiple‐dose; Cohort A 25 mg BID (n = 5),"10,038 ± 3283 ng˙h/mL"
same,"Cavg, mean ± SD",Multiple‐dose; Cohort B 50 mg BID (n = 6),1527 ± 549 ng/mL
same,"AUCτ, mean ± SD",Multiple‐dose; Cohort B 50 mg BID (n = 6),"18,329 ± 6593 ng˙h/mL"
same,"Cavg, mean ± SD",Multiple‐dose; Cohort C 100 mg BID (n = 6),3122 ± 1108 ng/mL
same,"AUCτ, mean ± SD",Multiple‐dose; Cohort C 100 mg BID (n = 6),"37,468 ± 13,298 ng˙h/mL"
same,"Cavg, mean ± SD",Multiple‐dose; Cohort D 200 mg BID (n = 5),7080 ± 2854 ng/mL
same,"AUCτ, mean ± SD",Multiple‐dose; Cohort D 200 mg BID (n = 5),"84,960 ± 34,245 ng˙h/mL"
same,"Cavg, mean ± SD",Multiple‐dose; Cohort E 400 mg BID (n = 3),"17,298 ± 5219 ng/mL"
same,"AUCτ, mean ± SD",Multiple‐dose; Cohort E 400 mg BID (n = 3),"207,577 ± 62,626 ng˙h/mL"
same,Cmax,Multiple‐dose; 25 mg,1150 ± 239 ng/mL
same,Tmax,Multiple‐dose; 25 mg,2 h
same,Cmax,Multiple‐dose; 50 mg,2220 ± 959 ng/mL
same,Tmax,Multiple‐dose; 50 mg,3 h
same,Cmax,Multiple‐dose; 100 mg,4870 ± 1890 ng/mL
same,Tmax,Multiple‐dose; 100 mg,1.5 h
same,Cmax,Multiple‐dose; 200 mg,10700 ng/mL
same,Tmax,Multiple‐dose; 200 mg,2 h
same,Cmax,Multiple‐dose; 400 mg,26600 ng/mL
same,Tmax,Multiple‐dose; 400 mg,1 h
same,"Slope for LnAUCτ (dose proportionality, power model), with 95%CI",Multiple‐dose; multiple doses 25–400 mg BID,"1.09 (95%CI, 0.92–1.26)"
same,"Slope for LnCmax (dose proportionality, power model), with 95%CI",Multiple‐dose; multiple doses 25–400 mg BID,"1.13 (95%CI, 0.95–1.31)"
same,Accumulation ratios of AUCτ/AUC0‐t,Multiple‐dose; multiple‐ versus single‐dose phase,greater than 1
same,"AUC0‐∞, mean ± SD",[3]; [10],5908 ± 3959 ng˙h/mL
same,"AUC0‐t, mean ± SD",[3]; [10],2327 ± 731 ng˙;h/mL
same,"AUC0‐∞, mean ± SD",[3]; [11],"14,734 ± 4555 ng˙h/mL"
same,"AUC0‐t, mean ± SD",[3]; [11],7897 ± 2055 ng˙;h/mL
same,"AUC0‐∞, mean ± SD",[3]; [12],"28,901 ± 13,317 ng˙h/mL"
same,"AUC0‐t, mean ± SD",[3]; [12],"19,119 ± 7317 ng˙;h/mL"
same,"AUC0‐∞, mean ± SD",[3]; [13],"66,456 ± 26,211 ng˙h/mL"
same,"AUC0‐t, mean ± SD",[3]; [13],"38,132 ± 8249 ng˙;h/mL"
same,"AUC0‐∞, mean ± SD",[3]; [14],"142,007 ± 16,279 ng˙h/mL"
same,"AUC0‐t, mean ± SD",[3]; [14],"88,243 ± 12,616 ng˙;h/mL"
same,half-life,"[3]; human, plasma, oral",32 to 68 h
same,Tmax,"[3]; human, plasma, oral, Median Tmax, range across doses, single doses 25–400 mg",1.5 to 3 h
same,Cmax,"[3]; human, plasma, po, 25 mg",298 ± 77 ng/mL
same,half-life,"[3]; human, plasma, po, 25 mg",68.4 ± 35 h
same,Cmax,"[3]; human, plasma, po, 50 mg",709 ± 490 ng/mL
same,half-life,"[3]; human, plasma, po, 50 mg",51.4 ± 24 h
same,Cmax,"[3]; human, plasma, po, 100 mg",1510 ± 909 ng/mL
same,half-life,"[3]; human, plasma, po, 100 mg",31.9 ± 11 h
same,Cmax,"[3]; human, plasma, po, 200 mg",3030 ± 1210 ng/mL
same,half-life,"[3]; human, plasma, po, 200 mg",41 ± 17 h
same,Cmax,"[3]; human, plasma, po, 400 mg",6320 ± 1280 ng/mL
same,half-life,"[3]; human, plasma, po, 400 mg",38.6 ± 8 h
same,"Slope for LnAUC0‐t (dose proportionality, power model), with 95%CI",[3]; single doses 25–400 mg,"1.29 (95%CI, 1.18‐1.40)"
same,"Slope for LnCmax (dose proportionality, power model), with 95%CI",[3]; single doses 25–400 mg,"1.11 (95%CI, 0.97‐1.26)"

# Source: publication PMC6585844 (Clinical Pharmacology in Drug Development, 2018)
